Data published in ChEMBL document CHEMBL4619802, “Discovery and Characterization of Pure RhlR Antagonists against Pseudomonas aeruginosa Infections” (J Med Chem, 2020).
Blank lines part the entries; values can stand above or below the compound they belong to. Calls of active or inactive are those of the source. No cut-off for these calls is given here.

Key:
Pseudomonas aeruginosa [1] = assay: Effect on lasB expression in Pseudomonas aeruginosa harboring RhlR mutant up to 10 uM after 24 hrs by RT-qPCR method; assay type: functional, organism-based
Outline: (§1)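 P. aeruginosa overnight culture (OD595 = 1.0) was diluted 1:20 in AB medium (pH 7.5) with compounds or controls at 0–10 µM. It was grown statically in borosilicate bottles at 37 °C for 24 h, and biofilm cells were collected. Total RNA was extracted with TRI reagent. SYBR-based RT-qPCR used QS gene primers: 95 °C 10 s, then 40 cycles of 95 °C 10 s and 60 °C 10 s.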

Pseudomonas aeruginosa [2] = assay: Effect on pycocyanin production in Pseudomonas aeruginosa harboring RhlR mutant at 10 uM after 24 hrs by […]; assay type: functional, organism-based
Outline: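 P. aeruginosa overnight culture (OD595 = 1.0) was diluted 1:100 in AB medium with compounds or controls at 0–10 µM and grown at 37 °C for 24 h. Pyocyanin was extracted from the supernatant with 50% TFA at 37 °C for 1 h, then filtered. It was quantified by C18 HPLC (99:1 water/TFA, 0.5 mL/min, 25 °C) as peak height at the 20 min retention time.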

[3] = target: T1, Transcriptional regulator MvfR (Pseudomonas aeruginosa PA14) (UniProt A0A072ZLE6); assay: Agonist activity at Pseudomonas aeruginosa PqsR expressed in Escherichia coli DH5alpha at 0.1 to 10 uM incubated for 1.5 hrs by luminescence reporter gene assay
T1 sequence (whole entry): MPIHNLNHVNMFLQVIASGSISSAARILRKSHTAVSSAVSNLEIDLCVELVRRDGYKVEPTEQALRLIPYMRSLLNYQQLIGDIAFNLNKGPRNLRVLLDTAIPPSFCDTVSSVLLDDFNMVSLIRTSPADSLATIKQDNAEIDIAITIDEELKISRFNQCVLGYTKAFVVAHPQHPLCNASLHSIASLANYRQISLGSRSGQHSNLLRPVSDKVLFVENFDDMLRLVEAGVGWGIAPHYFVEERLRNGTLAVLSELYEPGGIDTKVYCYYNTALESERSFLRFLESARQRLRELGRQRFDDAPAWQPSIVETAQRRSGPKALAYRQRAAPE

Pseudomonas aeruginosa [4] = assay: Effect on pqsR expression in Pseudomonas aeruginosa harboring RhlR mutant up to 10 uM after 24 hrs by RT-qPCR method; assay type: functional, organism-based; outline: as §1
Pseudomonas aeruginosa [5] = assay: Effect on extracellular polymeric substance in biofilm of Pseudomonas aeruginosa assessed as reduction in carbohydrate level at 10 uM relative to control; assay type: functional; design: scale not given: the % may be the effect or the level left
Outline: (§2)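 Biofilm scraped from drip-flow reactor slides and resuspended in 0.01 M KCl. Sonicated 4 cycles of 5 s on/5 s off, supernatant filtered through 0.22 µm. Protein by Lowry/Folin, read at OD750. Carbohydrate by sulfuric acid 30 min then 5% phenol at 90 °C for 5 min, read at OD490. Each divided by OD595.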

Pseudomonas aeruginosa [6] = assay: Downregulation of rhlA expression in biofilm of Pseudomonas aeruginosa at 10 uM after 24 hrs by RT-qPCR analysis relative to control; assay type: functional
Outline: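 P. aeruginosa (OD595 1.0) diluted 1:20 in AB medium with compound in borosilicate bottles, 37 °C for 24 h. Total RNA extracted from biofilm cells and run by SYBR RT-qPCR with QS-gene primers. Cycling: 95 °C 10 s, then 40 cycles of 95 °C 10 s and 60 °C 10 s.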

Pseudomonas aeruginosa [7] = assay: Antibacterial activity against Pseudomonas aeruginosa infected in Tenebrio molitor larvae assessed as larvae survival at 10 uM incubated for 20 days and measured every 5 days; assay type: functional
Outline: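 P. aeruginosa overnight culture (OD595 = 1.0) was centrifuged, and the supernatant passed through a 0.22 µm filter. 10 µL was injected into T. molitor larvae by syringe needle, with compounds or controls at 0–10 µM. Larvae were kept in Petri dishes at 25 °C for 20 days, and mortality was scored every 5 days.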

Pseudomonas aeruginosa [8] = assay: Antibacterial activity against Pseudomonas aeruginosa assessed as bacterial growth at 100 uM incubated for 24 hrs relative to control; assay type: functional
Outline: (§3)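 P. aeruginosa overnight culture (OD595 1.0) diluted 1:20 in AB medium (pH 7.5, 1% glucose, casamino acids, arginine) with compound, in borosilicate bottles, 37 °C for 24 h without shaking. Growth taken as OD595 of the suspended culture. Attached cells washed twice with PBS, stained with 0.1% crystal violet for 10 min, dye eluted in ethanol and read at 545 nm.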

[9] = target: T1, Transcriptional regulator MvfR (Pseudomonas aeruginosa PA14); assay: Antagonist activity at Pseudomonas aeruginosa PqsR expressed in Escherichia coli DH5alpha at 0.1 to 10 uM incubated for 1.5 hrs by luminescence reporter gene assay
[10] = target: T2, Transcriptional activator protein LasR (Pseudomonas aeruginosa (strain ATCC 15692 / PAO1 / 1C / PRS 101 / LMG12228)) (UniProt P25084); assay: Agonist activity at Pseudomonas aeruginosa LasR expressed in Escherichia coli DH5alpha at 0.1 to 10 uM incubated for 1.5 hrs by luminescence reporter gene assay
T2 sequence (whole entry): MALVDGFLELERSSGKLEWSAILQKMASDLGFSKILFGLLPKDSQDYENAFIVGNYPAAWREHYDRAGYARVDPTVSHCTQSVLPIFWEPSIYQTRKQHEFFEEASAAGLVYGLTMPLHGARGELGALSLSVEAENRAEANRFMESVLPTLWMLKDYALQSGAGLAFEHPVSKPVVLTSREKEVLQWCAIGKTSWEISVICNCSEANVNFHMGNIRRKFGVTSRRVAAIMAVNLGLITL

Pseudomonas aeruginosa [11] = assay: Antibacterial activity against Pseudomonas aeruginosa assessed as bacterial growth at 10 uM incubated for 24 hrs relative to control; assay type: functional; outline: as §3
Pseudomonas aeruginosa [12] = assay: Downregulation of phzC1 expression in Pseudomonas aeruginosa harboring RhlR mutant up to 10 uM after 24 hrs by RT-qPCR method; assay type: functional, organism-based; outline: as §1
Pseudomonas aeruginosa [13] = assay: Effect on lasR expression in Pseudomonas aeruginosa harboring RhlR mutant up to 10 uM after 24 hrs by RT-qPCR method; assay type: functional, organism-based; outline: as §1
Pseudomonas aeruginosa [14] = assay: Downregulation of rhlA expression in Pseudomonas aeruginosa harboring RhlR mutant up to 10 uM after 24 hrs by RT-qPCR method; assay type: functional, organism-based; outline: as §1
Pseudomonas aeruginosa [15] = assay: Effect on extracellular polymeric substance in biofilm of Pseudomonas aeruginosa assessed as reduction in protein level at 10 uM relative to control; assay type: functional; design: scale not given: the % may be the effect or the level left; outline: as §2
[16] = target: T2, Transcriptional activator protein LasR (Pseudomonas aeruginosa (strain ATCC 15692 / PAO1 / 1C / PRS 101 / LMG12228)); assay: Antagonist activity at Pseudomonas aeruginosa LasR expressed in Escherichia coli DH5alpha at 0.1 to 10 uM incubated for 1.5 hrs by luminescence reporter gene assay
[17] = target: T3, HTH-type quorum-sensing regulator RhlR (Pseudomonas aeruginosa (strain ATCC 15692 / PAO1 / 1C / PRS 101 / LMG12228)) (UniProt P54292); assay: Antagonist activity at RhlR in Pseudomonas aeruginosa assessed as rhamnolipid production at 10 uM incubated for 24 hrs by Orcinol staining based assay relative to control; design: scale not given: the % may be the effect or the level left
T3 sequence (whole entry): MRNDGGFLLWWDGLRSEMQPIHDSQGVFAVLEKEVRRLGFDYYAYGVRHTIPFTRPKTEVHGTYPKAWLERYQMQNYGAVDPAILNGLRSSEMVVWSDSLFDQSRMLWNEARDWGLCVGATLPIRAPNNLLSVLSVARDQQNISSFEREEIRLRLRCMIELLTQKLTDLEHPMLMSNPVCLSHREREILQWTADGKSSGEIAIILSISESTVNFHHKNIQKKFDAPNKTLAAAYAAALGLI

[18] = target: T3, HTH-type quorum-sensing regulator RhlR (Pseudomonas aeruginosa (strain ATCC 15692 / PAO1 / 1C / PRS 101 / LMG12228)); assay: Agonist activity at Pseudomonas aeruginosa RhlR expressed in Escherichia coli DH5alpha assessed as relative protein activity at 100 uM incubated for 1.5 hrs by luminescence reporter gene assay relative to control
[19] = target: T3, HTH-type quorum-sensing regulator RhlR (Pseudomonas aeruginosa (strain ATCC 15692 / PAO1 / 1C / PRS 101 / LMG12228)); assay: Modulation of RhlR in Pseudomonas aeruginosa assessed as biofilm formation at 10 uM incubated for 24 hrs under static condition by crystal violet staining based assay relative to control
[20] = target: T3, HTH-type quorum-sensing regulator RhlR (Pseudomonas aeruginosa (strain ATCC 15692 / PAO1 / 1C / PRS 101 / LMG12228)); assay: Antagonist activity at RhlR in Pseudomonas aeruginosa assessed as rhamnolipid production at 100 uM incubated for 24 hrs by Orcinol staining based assay relative to control; design: scale not given: the % may be the effect or the level left
[21] = target: T3, HTH-type quorum-sensing regulator RhlR (Pseudomonas aeruginosa (strain ATCC 15692 / PAO1 / 1C / PRS 101 / LMG12228)); assay: Modulation of RhlR in Pseudomonas aeruginosa assessed as reduction in biofilm formation at 10 uM incubated for 48 hrs under dynamic condition by measuring biofilm volume by 4',6-diamidino-2-phenylindole staining based confocal laser scanning microscopy
Outline: (§4)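 Drip-flow reactor with glass slides, fed continuously at 0.3 mL/min with AB medium containing 5% P. aeruginosa (OD595 1.0) plus compound, 37 °C for 48 h. Unattached cells removed with PBS. Volume and thickness obtained with Comstat2.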

[22] = target: T3, HTH-type quorum-sensing regulator RhlR (Pseudomonas aeruginosa (strain ATCC 15692 / PAO1 / 1C / PRS 101 / LMG12228)); assay: Agonist activity at Pseudomonas aeruginosa RhlR expressed in Escherichia coli DH5alpha assessed as relative protein activity at 1000 uM incubated for 1.5 hrs by luminescence reporter gene assay relative to control
[23] = target: T3, HTH-type quorum-sensing regulator RhlR (Pseudomonas aeruginosa (strain ATCC 15692 / PAO1 / 1C / PRS 101 / LMG12228)); assay: Modulation of RhlR in Pseudomonas aeruginosa assessed as reduction in biofilm formation at 10 uM incubated for 48 hrs under dynamic condition by measuring biofilm thickness by 4',6-diamidino-2-phenylindole staining based confocal laser scanning microscopy; outline: as §4
[24] = target: T3, HTH-type quorum-sensing regulator RhlR (Pseudomonas aeruginosa (strain ATCC 15692 / PAO1 / 1C / PRS 101 / LMG12228)); assay: Modulation of RhlR in Pseudomonas aeruginosa assessed as biofilm formation at 100 uM incubated for 24 hrs under static condition by crystal violet staining based assay relative to control
[25] = target: T3, HTH-type quorum-sensing regulator RhlR (Pseudomonas aeruginosa (strain ATCC 15692 / PAO1 / 1C / PRS 101 / LMG12228)); assay: Antagonist activity at Pseudomonas aeruginosa RhlR expressed in Escherichia coli DH5alpha assessed as relative protein activity at 10 uM incubated for 1.5 hrs in presence of N-butyryl-L-homoserine lactone by luminescence reporter gene assay relative to control; design: scale not given: the % may be the effect or the level left
Outline: (§5)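 E. coli DH5α sdiA mutant carrying RhlR and rhlA::lacZ plasmids, at OD595 0.3 in LB. Compound given with BHL (10 µM per footnote) and 0.4% arabinose, 37 °C for 1.5 h.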

[26] = target: T3, HTH-type quorum-sensing regulator RhlR (Pseudomonas aeruginosa (strain ATCC 15692 / PAO1 / 1C / PRS 101 / LMG12228)); assay: Antagonist activity at Pseudomonas aeruginosa RhlR expressed in Escherichia coli DH5alpha assessed as relative protein activity at 100 uM incubated for 1.5 hrs in presence of N-butyryl-L-homoserine lactone by luminescence reporter gene assay relative to control; design: scale not given: the % may be the effect or the level left; outline: as §5

SMILES: CCCC(=O)C#Cc1ccc(F)c(F)c1
Activity (Pseudomonas aeruginosa [1]): inactive
Activity (Pseudomonas aeruginosa [2]): inactive
Activity [3]: inactive
Activity (Pseudomonas aeruginosa [4]): inactive
Activity (Pseudomonas aeruginosa [5]): 39%
Activity (Pseudomonas aeruginosa [6]): 65 - 79%
survival at 10 µM (Pseudomonas aeruginosa [7]): 80%
Activity (Pseudomonas aeruginosa [8]): 99%
Activity [9]: inactive
Activity [10]: inactive
Activity (Pseudomonas aeruginosa [11]): 103%
Activity (Pseudomonas aeruginosa [12]): Active
Activity (Pseudomonas aeruginosa [13]): inactive
Activity (Pseudomonas aeruginosa [14]): Active
Activity (Pseudomonas aeruginosa [15]): 72%

Activity [16]: Active
Activity [3]: inactive
Activity [9]: inactive
Activity [10]: inactive
SMILES: CCCCC[C@H](O)CC(=O)CCc1ccc(O)c(OC)c1 [GINGEROL]
Activity (Pseudomonas aeruginosa [6]): 38%
Activity (Pseudomonas aeruginosa [8]): 101%
Activity (Pseudomonas aeruginosa [11]): 96%

Activity [17]: 58%
Activity [18]: 4%
Activity [3]: inactive
Activity [19]: 84%
Activity [20]: 45%
Activity [21]: 14.4 um3/um2
Activity [9]: inactive
Activity [10]: inactive
Activity [22]: 37%
Activity [23]: 20.2 µm
Activity [24]: 69%
Activity [25]: 74%
Activity [26]: 54%
SMILES: CCCC(=O)NC1CCCC1
Activity (Pseudomonas aeruginosa [6]): 65 - 79%
Activity (Pseudomonas aeruginosa [8]): 98%
Activity (Pseudomonas aeruginosa [11]): 95%
